According to ChEMBL document CHEMBL1140844, “2-[(3-Methoxyphenylethyl)phenoxy]-based ABCB1 inhibitors: effect of different basic side-chains on their biological properties” (J Med Chem, 2008):

Legend:
[1] = molecular target: T1, ATP-dependent translocase ABCB1 (Homo sapiens, UniProt P08183); assay: Inhibition of ABCB1 in human Caco-2 cells assessed as ATPase activation at 100 uM after 2 hrs; type: cell-based; conditions: caco-2, 2 h
Method in brief: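 Caco-2 cells seeded at 2 × 10⁴ cells/well and held overnight at 37 °C, 5% CO2. Exposed to compound in complete medium for 2 h at 37 °C. Cells then lysed and ATP read by luciferase luminescence after 10 min dark adaptation. Tested at 100 µM; a positive response is reported as a percentage.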

[2] = molecular target: T2, 5-hydroxytryptamine receptor 1A (Homo sapiens, UniProt P08908); assay: Displacement of [3H]8-OH-DPAT from human cloned 5-HT1A receptor expressed in human HeLa cells; type: cell-based
T2 sequence (P08908 whole entry): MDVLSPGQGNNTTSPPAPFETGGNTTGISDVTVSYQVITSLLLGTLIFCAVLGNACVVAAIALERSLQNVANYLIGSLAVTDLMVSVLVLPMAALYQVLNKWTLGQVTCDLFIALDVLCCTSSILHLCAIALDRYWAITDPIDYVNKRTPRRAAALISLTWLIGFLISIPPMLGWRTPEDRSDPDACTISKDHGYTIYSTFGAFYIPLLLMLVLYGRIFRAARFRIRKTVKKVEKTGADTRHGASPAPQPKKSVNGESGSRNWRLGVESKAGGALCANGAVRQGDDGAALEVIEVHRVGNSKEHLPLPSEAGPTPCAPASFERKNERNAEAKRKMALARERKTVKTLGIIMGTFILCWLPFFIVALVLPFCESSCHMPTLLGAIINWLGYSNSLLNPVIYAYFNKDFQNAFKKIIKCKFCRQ
Method in brief: (§1)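 Compounds at 0.1 nM–10 µM in 50 mM Tris-HCl pH 7.4, 5 mM MgSO4, 120 min at 37 °C. Filtered on PEI-soaked GF/C. Nonspecific binding with 10 µM 8-OH-DPAT. […] Mean of three experiments, triplicate samples.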

[3] = molecular target: T3, D(2) dopamine receptor (Homo sapiens, UniProt P14416); assay: Displacement of [3H]spiroperidol from human cloned dopaminergic D2 receptor expressed in rat C6 cells; type: cell-based
[4] = tested on: Caco-2; assay: Ratio of apparent permeability from basolateral to apical over apical to basolateral side of human Caco-2 cells after 120 mins by UV-visible spectroscopy; conditions: caco-2, 2 h
[5] = molecular target: T1, ATP-dependent translocase ABCB1; assay: Inhibition of ABCB1-mediated [3H]vinblastine transportation in human Caco-2 cells; type: cell-based
Method in brief: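 Caco-2 monolayers grown 21 days (TEER >800 Ω × cm²). 20 nM [3H]vinblastine added to the basolateral side with or without compound (200 nM–400 µM) for 120 min at 37 °C. Appearance on the apical side measured by scintillation counting. IC50 from nonlinear fit. Mean of three experiments, triplicate samples.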

[6] = molecular target: T4, 5-hydroxytryptamine receptor 1A (Homo sapiens) (UniProt P08908); assay: Displacement of [3H]8-OH-DPAT from human cloned 5-HT1A receptor expressed in human HeLa cells at 10 uM; type: cell-based; method in brief: as §1
T4 sequence (whole entry): T2 sequence (P08908 whole entry)

[7] = molecular target: T3, D(2) dopamine receptor; assay: Displacement of [3H]spiroperidol from human cloned dopaminergic D2 receptor expressed in rat C6 cells at 10 uM; type: cell-based
Method in brief: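 Buffer was 50 mM Tris, 10 mM MgCl2, 1 mM EDTA, pH 7.4. Incubated 60 min at 27 °C, then filtered on PEI-soaked GF/C. Nonspecific binding with 10 µM haloperidol.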

[8] = molecular target: ABCB1 (Homo sapiens, UniProt P08183); assay: Activation of ABCB1 in human Caco-2 cells assessed as ATPase activation at 100 uM after 2 hrs
Chain of ABCB1 (P08183 whole entry): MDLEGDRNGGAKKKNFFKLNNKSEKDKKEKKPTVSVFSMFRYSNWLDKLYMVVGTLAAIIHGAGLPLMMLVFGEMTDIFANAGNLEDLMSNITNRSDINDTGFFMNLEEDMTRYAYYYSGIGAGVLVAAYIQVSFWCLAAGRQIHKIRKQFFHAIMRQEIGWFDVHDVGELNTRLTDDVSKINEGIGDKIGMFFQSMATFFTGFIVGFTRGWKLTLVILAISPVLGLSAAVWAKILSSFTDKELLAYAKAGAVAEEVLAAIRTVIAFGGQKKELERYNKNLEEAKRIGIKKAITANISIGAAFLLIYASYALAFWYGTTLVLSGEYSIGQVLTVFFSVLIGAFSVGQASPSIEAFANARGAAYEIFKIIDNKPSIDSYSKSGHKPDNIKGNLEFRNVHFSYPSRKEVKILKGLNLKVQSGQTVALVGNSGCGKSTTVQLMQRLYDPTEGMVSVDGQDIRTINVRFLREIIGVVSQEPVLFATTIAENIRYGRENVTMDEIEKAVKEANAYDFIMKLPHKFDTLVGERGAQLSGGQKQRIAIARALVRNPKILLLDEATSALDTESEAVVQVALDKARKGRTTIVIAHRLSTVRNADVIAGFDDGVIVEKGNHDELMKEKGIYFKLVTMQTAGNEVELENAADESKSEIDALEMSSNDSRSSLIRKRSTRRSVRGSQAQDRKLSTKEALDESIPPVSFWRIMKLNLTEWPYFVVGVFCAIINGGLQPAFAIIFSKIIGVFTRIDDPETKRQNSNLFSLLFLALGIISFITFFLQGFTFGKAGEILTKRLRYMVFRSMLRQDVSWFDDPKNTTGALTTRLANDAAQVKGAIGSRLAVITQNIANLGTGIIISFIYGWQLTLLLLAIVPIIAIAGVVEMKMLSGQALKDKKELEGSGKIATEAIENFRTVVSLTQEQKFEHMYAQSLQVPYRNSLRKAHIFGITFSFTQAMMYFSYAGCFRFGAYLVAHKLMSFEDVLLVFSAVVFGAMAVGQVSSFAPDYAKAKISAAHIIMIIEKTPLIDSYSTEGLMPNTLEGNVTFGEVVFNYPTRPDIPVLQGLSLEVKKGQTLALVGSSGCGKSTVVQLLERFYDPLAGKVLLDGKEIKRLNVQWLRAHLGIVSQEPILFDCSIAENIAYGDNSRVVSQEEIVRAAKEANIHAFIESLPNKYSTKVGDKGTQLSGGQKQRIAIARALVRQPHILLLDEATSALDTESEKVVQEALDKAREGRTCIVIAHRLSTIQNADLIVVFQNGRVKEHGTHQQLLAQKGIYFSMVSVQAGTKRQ

T3 sequence (P14416 whole entry): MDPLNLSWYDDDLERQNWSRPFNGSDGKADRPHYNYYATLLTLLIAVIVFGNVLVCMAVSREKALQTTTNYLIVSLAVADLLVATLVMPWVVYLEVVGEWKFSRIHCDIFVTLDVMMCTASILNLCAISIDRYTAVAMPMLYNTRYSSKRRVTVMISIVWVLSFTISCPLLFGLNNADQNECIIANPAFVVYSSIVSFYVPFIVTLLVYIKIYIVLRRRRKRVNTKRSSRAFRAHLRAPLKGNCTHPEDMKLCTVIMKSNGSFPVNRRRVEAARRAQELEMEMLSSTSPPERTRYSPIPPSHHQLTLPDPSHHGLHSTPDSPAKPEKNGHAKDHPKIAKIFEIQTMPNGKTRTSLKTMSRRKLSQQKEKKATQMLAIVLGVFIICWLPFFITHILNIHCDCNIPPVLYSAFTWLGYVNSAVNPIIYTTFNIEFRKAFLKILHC
T1 sequence (P08183 whole entry): as the sequence (P08183 whole entry) above

| SMILES | Activity [1] | Ki [2] | Ki [3] | Ratio [4] | IC50 [5] | inhibition [6] | inhibition [7] | activation at 2 h, 100 µM [8] |
| --- | --- | --- | --- | --- | --- | --- | --- | --- |
| COc1cccc(CCc2ccccc2OCCN2CCN(c3ncccn3)CC2)c1 | Not Active | 656 nM | 629 nM |  |  |  |  |  |
| COc1cccc(CCc2ccccc2OCCCN2CCN(c3cccc(Cl)c3)CC2)c1 | Not Active | 1130 nM | 298 nM | 6.8 | 2500 nM |  |  |  |
| COc1cccc(CCc2ccccc2OCCCCCN2CCN(c3cccc(Cl)c3)CC2)c1 | Not Active | > 5000 nM | > 1000 nM |  |  | 14% | 25% |  |
| COc1cccc(CCc2ccccc2OCCN2CCc3ccccc3C2)c1 | Not Active | 1310 nM | > 1000 nM | 7.2 | 12000 nM |  | 35% |  |
| COc1cccc(CCc2ccccc2OCCN2CCN(c3cccc(Cl)c3)CC2)c1 | Not Active | 686 nM | > 1000 nM | 3.6 | 3200 nM |  | 43% |  |
| COc1cccc(CCc2ccccc2OCCCCN2CCN(c3cccc(Cl)c3)CC2)c1 | Not Active | 1310 nM | > 1000 nM | 5.1 | 1800 nM |  | 35% |  |
| COc1cccc(CCc2ccccc2OCCCCCN2CCN(C)CC2)c1 | Not Active | > 5000 nM | > 1000 nM | 2.5 | 6820 nM | 24% | 26% |  |
| COc1cccc(CCc2ccccc2OCCN2CCN(c3ccccc3OC)CC2)c1 |  | 1240 nM | 427 nM | 6.8 | 25000 nM |  |  | 10% |
| COc1cccc(CCc2ccccc2OCCCN2CCN(c3ccc(F)cc3)CC2)c1 |  | 800 nM | 655 nM |  |  |  |  | 38% |
| COc1cccc(CCc2ccccc2OCCCN2CCN(c3ncccn3)CC2)c1 | Not Active | 331 nM | 20 nM | 131 | 1200 nM |  |  |  |
| COc1cccc(CCc2ccccc2OCCCCN2CCN(c3ccccc3OC)CC2)c1 |  | 1090 nM | 67 nM | 3.9 | 5800 nM |  |  | 54% |
| COc1cc2c(cc1OC)CN(CCc1ccc(NC(=O)c3cccc4c(=O)c5cccc(OC)c5[nH]c34)cc1)CC2 | Not Active |  |  |  |  |  |  |  |
| COc1cccc(CCc2ccccc2OCCCN2CCN(C)CC2)c1 | Not Active | > 5000 nM | 565 nM | 4.7 | 2500 nM | 40% |  |  |
| COc1cccc(CCc2ccccc2OCCCN2CCN(c3cccc(C(F)(F)F)c3)CC2)c1 | Not Active | 2870 nM | 1410 nM | 4.4 | 6500 nM |  |  |  |
| COc1cccc(CCc2ccccc2OCCCCN2CCc3ccccc3C2)c1 | Not Active | 1330 nM | > 1000 nM |  |  |  | 48% |  |
| COc1cccc(CCc2ccccc2OCCN2CCN(c3cccc(C(F)(F)F)c3)CC2)c1 | Not Active | 1410 nM | > 1000 nM | 2.6 | 40000 nM |  | 31% |  |
| COc1cccc(CCc2ccccc2OCCCN2CCN(c3ccccc3OC)CC2)c1 |  | 756 nM | 6.3 nM | 8.1 | 14000 nM |  |  | 20% |
| COc1cccc(CCc2ccccc2OCCCCCN2CCc3ccccc3C2)c1 | Not Active | > 5000 nM | > 1000 nM | 7.3 | 3170 nM | 15% | 16% |  |
| COc1cccc(CCc2ccccc2OCCCCCN2CCN(c3ncccn3)CC2)c1 | Not Active | > 5000 nM | > 1000 nM | 7.1 | 1720 nM | 38% | 24% |  |
